Assay outcomes: PubChem, several laboratories
Compounds with a hit are over-represented: about 2.9% of the library has one in this group of screens.
SENP8 block-1 = SENP8 (human) protease inhibition; recombinant SENP8, Nedd8 substrate fluorescence; inhibition, % at 20 µM; 360,000 tested, 0.64% active; in the data active = inhibition mostly above about 40%, no sharp cut-off; inactive = mostly below about 27%
SENP8 block-2 = blocks the human protease SENP8 | Q96LD8 | purified SENP8, Z-RLRGG-aminoluciferin cleavage, luminescence | inhibition, % at 10 µM | 330,000 tested, 1.2% active | AID 2540; in the data active = inhibition above about 50%
SENP1 FRET inh = SENP1 (human) catalytic domain inhibition | inhibition, % at 10 µM | recombinant SENP1 catalytic domain, CyPet-SUMO1-YPet FRET cleavage | 360,000 tested, 0.21% active;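 active = inhibition at least 30% at 10 µM, raw YFP signal under a set limit, fluorescence ratio 0.5 to 1.5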
Target sequence (Q9P0U3 419-644 limits assumed): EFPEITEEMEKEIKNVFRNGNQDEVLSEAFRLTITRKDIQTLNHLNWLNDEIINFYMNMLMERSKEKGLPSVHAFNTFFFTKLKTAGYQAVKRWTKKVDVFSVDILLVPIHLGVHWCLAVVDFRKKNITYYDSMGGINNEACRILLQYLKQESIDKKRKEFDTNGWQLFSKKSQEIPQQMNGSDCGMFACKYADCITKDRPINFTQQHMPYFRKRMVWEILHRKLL
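material = recombinant human SENP1 catalytic domain, His6-tagged | quantity = 20 pM enzyme | reagent = 25 nM SUMO1 FRET substrate | compound dosing = 10 µM single point, 0.5% DMSO | timing = 50 min enzyme reaction, room temperature, light-protected | detection = FRET, CFP and YFP emission | control set = no-enzyme low, enzyme-DMSO high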
SENP7 block = SENP7 protease inhibition; inhibition, % at 5 µM; Q9BQF6; 330,000 tested, 1.5% active; recombinant SENP7, Z-RLRGG-aminoluciferin luminescence, 40 min; AID 434973;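 active = inhibition above about 50% at the single test dose, limit read from the data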
HSP90 inh = HSP90 refolding inhibition in rabbit reticulocyte lysate | luciferase refolding luminescence, 3 h | inhibition, % at 5.6 µM | 290,000 tested, 0.91% active | AID 1789;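 active = inhibition above the screen-wide mean plus 3 SD, computed separately per campaign, cut at about 16% in these data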;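 also: inhibitors lower the luminescence because luciferase stays unfolded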
SENP6 block = blocks the human protease SENP6; Recombinant SENP6 catalytic domain, aminoluciferin luminescence; AID 2599; 330,000 tested, 1.8% active; inhibition, % at 10 µM; Q9GZR1;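 active = inhibition above about 50% at the single tested dose, limit read from the data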
SENP8 confirm = confirmation of human SENP8 protease inhibitors; shares compounds with SENP7 block; Recombinant SENP8, Z-RLRGG-aminoluciferin luminescence, 60 min; inhibition, % at 12.5 µM; 6,200 tested, 40% active;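 active = mean inhibition across replicates above about 50%, limit read from the data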
SENP6 confirm = confirmation of human SENP6 protease inhibitors | inhibition, % at 12.5 µM | AID 488915 | 6,200 tested, 58% active | shares compounds with SENP7 block | recombinant SENP6, Z-RLRGG-aminoluciferin luminescence
SENP7 conf = confirmation of human SENP7 protease inhibitors | shares compounds with SENP7 block | recombinant SENP7, Z-RLRGG-aminoluciferin luminescence, 40 min | inhibition, % at 12.5 µM | 6,200 tested, 69% active
Casp3 select = selectivity test for SENP inhibitors: human caspase-3 inhibition. AID 488918. inhibition, % at 12.5 µM. shares compounds with SENP7 block. purified caspase-3, Z-DEVD-aminoluciferin luminescence, 60 min. 6,200 tested, 60% active;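 active = mean inhibition above about 50%, limit read from the data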
Target sequence (P42574 28-227 limits assumed): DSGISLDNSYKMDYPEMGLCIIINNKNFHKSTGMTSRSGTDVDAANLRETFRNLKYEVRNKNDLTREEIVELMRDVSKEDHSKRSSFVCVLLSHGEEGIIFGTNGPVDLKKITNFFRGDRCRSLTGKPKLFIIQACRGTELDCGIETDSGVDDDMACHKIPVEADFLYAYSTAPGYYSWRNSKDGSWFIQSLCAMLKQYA
Luc interf = counter-screen for SENP inhibitors: luminescence interference | inhibition, % at 12.5 µM | shares compounds with SENP7 block | 6,200 tested, 39% active | Pre-incubated SENP8/Z-RLRGG-aminoluciferin, luciferase luminescence interference;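 active = mean inhibition above about 50% when retested at one dose, limit read from the data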
Numbers stand for hits; i = inactive; nt = no result given.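 The calls were made as follows, unless noted: active = mean inhibition above about 50% in the one-dose retest (limit read from the data); inactive = the rest.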

SMILES	SENP8 block-1	SENP8 block-2	SENP1 FRET inh	SENP7 block	HSP90 inh	SENP6 block	SENP8 confirm	SENP6 confirm	SENP7 conf	Casp3 select	Luc interf
C/C(=N/NC(=O)c1cc(C2CC2)[nH]n1)c1cccs1	i	i	i	65.7	i	i	63.7	61.5	88.1	89.3	70.9
CCN(CC)C(=O)Oc1ccc2c(=O)c(-c3ccccc3)coc2c1	i	54	i	71	i	81	i	i	54	57	i
Cc1nn2cc(-c3ncc(C(F)(F)F)cc3Cl)cnc2c1Br	i	76	i	90	i	83	61	60	i	i	i
Cc1c(C(C)(C)C)sc(=NC(=O)c2ccccc2O)n1C	i	60	i	72	i	63	i	i	i	i	i
COc1cc(CNCc2ccncc2)cc(Br)c1OCc1ccccc1F	i	i	i	i	i	i	nt	nt	nt	nt	nt
O=C(c1ccco1)N1CCN(CCCCOc2cccc3ccccc23)CC1	i	i	i	i	i	i	nt	nt	nt	nt	nt
COc1cc(CNc2ccc(O)cc2)cc(Br)c1OCc1ccccc1F	i	i	i	60	i	i	i	i	i	i	i
Cc1ccc(Nc2[nH]c(=O)c3ccccc3c2C(=O)c2ccccc2)cc1	nt	i	nt	i	nt	i	nt	nt	nt	nt	nt
Cn1c(-c2ccccc2)cnc1SCC(=O)N1CCCc2ccccc21	i	i	i	i	i	i	nt	nt	nt	nt	nt
CC(C)Cc1csc(NC(=O)c2ccc(Br)cc2)c1C(=O)O	i	88	i	i	i	94	92	94	92	80	58
Cc1ccn2c(C(=O)c3ccc(Cl)cc3)cnc2c1	i	i	i	52	22	70	i	i	70	62	i
O=C(Nc1cnc2sccn2c1=O)c1ccc(Cl)cc1Cl	i	i	i	56	i	i	i	i	i	53	i
Oc1ccccc1Nc1ncnc2c1oc1ccccc12	i	i	i	i	i	i	nt	nt	nt	nt	nt
COc1ccc(-c2csc(NC(=O)c3ccc(C(C)(C)C)cc3)c2C(=O)O)cc1	nt	i	nt	i	nt	i	nt	nt	nt	nt	nt
CCOC(=O)c1cnc2c(-c3ccccc3)cnn2c1N	i	i	i	72.1	i	i	i	i	i	i	i
Cc1cc(=O)[nH]c(N/N=C/c2sccc2C)n1	i	i	i	56.2	i	63.8	i	i	79.2	80.8	i
Cc1ccc(F)c(Oc2cc(NN3CCCCC3)c([N+](=O)[O-])cc2[N+](=O)[O-])c1	i	i	i	i	i	i	nt	nt	nt	nt	nt
C/C(=N\NC(=O)c1ccncc1)c1cccs1	i	i	i	i	i	i	nt	nt	nt	nt	nt
CCn1cc(CN2CCC(n3nccc3NC(=O)C3CCCC3)CC2)cn1	i	i	i	i	i	i	nt	nt	nt	nt	nt
CCOc1ccc(N(C(C)C(=O)Nc2ccc(OC)cc2)S(C)(=O)=O)cc1 (stereo not given)	i	i	i	70.6	i	i	i	i	i	i	i
O=C(Nc1scc(-c2ccccc2)c1C(=O)O)c1ccccc1F	i	68	i	i	i	75	82	79	90	85	80
CSc1ccccc1C(=O)Nc1ncc(C)s1	i	i	i	i	i	i	nt	nt	nt	nt	nt
Cc1nc(-c2ccccc2)sc1C(=O)O	i	i	i	i	i	i	nt	nt	nt	nt	nt
COc1ccc(NC(=O)CSc2ncn(-c3ccccc3)n2)cc1Cl	i	i	i	i	i	93	i	i	i	i	i
CCOC(=O)Cc1csc(NS(=O)(=O)c2ccc([N+](=O)[O-])cc2)n1	i	i	i	i	i	i	nt	nt	nt	nt	nt
Cc1cc(C(=O)NNc2ccc(C(C)C)cc2)n(C(C)(C)C)n1	i	i	i	i	i	i	nt	nt	nt	nt	nt
